In brackets after ≈: the same amount, converted by molar mass.
How the values were obtained:
[1] = Metabolic stability in mouse liver microsomes assessed as half life; type: ADME, Microsome
Procedure, shortened: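 Liver microsomes from human, rat, mouse, dog, cynomolgus monkey and rabbit were incubated with compound. Stability is reported as half-life (T1/2, min). Values are means of at least three separate experiments.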

[2] = molecular target: T1, Cytochrome P450 1A2 (Homo sapiens, UniProt P05177); assay: Inhibition of CYP1A2 (unknown origin); type: ADME
T1 sequence (P05177 whole entry): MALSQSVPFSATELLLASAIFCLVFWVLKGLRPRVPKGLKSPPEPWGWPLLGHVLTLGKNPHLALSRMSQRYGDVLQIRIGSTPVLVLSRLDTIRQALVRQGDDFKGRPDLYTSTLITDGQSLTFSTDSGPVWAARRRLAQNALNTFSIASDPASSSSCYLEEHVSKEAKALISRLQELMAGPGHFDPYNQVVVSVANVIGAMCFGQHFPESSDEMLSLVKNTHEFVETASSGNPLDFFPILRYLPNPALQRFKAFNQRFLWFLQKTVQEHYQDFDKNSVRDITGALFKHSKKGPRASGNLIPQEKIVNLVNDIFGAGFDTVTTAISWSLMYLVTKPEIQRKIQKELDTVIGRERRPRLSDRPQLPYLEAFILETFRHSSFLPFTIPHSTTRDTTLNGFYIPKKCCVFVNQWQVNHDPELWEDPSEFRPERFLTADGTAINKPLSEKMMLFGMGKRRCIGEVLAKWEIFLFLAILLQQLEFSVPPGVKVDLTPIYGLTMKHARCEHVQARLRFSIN
Procedure, shortened: (§1)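 Inhibition of CYP1A2, 2C9, 2C19, 2D6 and 3A4, read out as IC50. The highest concentration tested was 40 μM.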

[3] = molecular target: Cytochrome P450 2C9 (Homo sapiens, UniProt P11712); assay: Inhibition of CYP2C9 (unknown origin); type: ADME; procedure, shortened: as §1
[4] = molecular target: Cytochrome P450 2D6 (Homo sapiens, UniProt P10635); assay: Inhibition of CYP2D6 (unknown origin); type: ADME; procedure, shortened: as §1
[5] = Protein binding in mouse assessed as unbound fraction; type: ADME
[6] = Aqueous solubility of crystalline free base form of compound at pH 7.4; type: physicochemical; details: aqueous medium
Procedure, shortened: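 Aqueous solubility of the crystalline free base, measured at pH 7.4 and reported in μg/mL.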

[7] = Cmax in dog at 10 mg/kg, po; type: ADME, organism-based, Canis lupus familiaris; design: dose 10 mg/kg, route oral; details: in vivo
Procedure, shortened: (§2)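 Oral PK: single dose of 10 mg/kg as a solution in ethanol/TPGS/PEG 300 (5:5:90) given to mouse, dog and monkey. Cmax (μM), AUC (μM × h) and bioavailability F (%) were derived, with F taken against the iv arm.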

[8] = Half life in cynomolgus monkey at 2 mg/kg, iv; type: ADME, organism-based, Macaca fascicularis; details: in vivo
Procedure, shortened: (§3)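 Dog and monkey iv PK: 2 mg/kg given by iv administration. Clearance (mL min⁻¹ kg⁻¹), Vss, T1/2 (h) and MRT (h) were derived.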

[9] = MRT in cynomolgus monkey at 2 mg/kg, iv; type: ADME, organism-based, Macaca fascicularis; details: in vivo; procedure, shortened: as §3
[10] = Cmax in cynomolgus monkey at 10 mg/kg, po; type: ADME, organism-based, Macaca fascicularis; design: dose 10 mg/kg, route oral; details: in vivo; procedure, shortened: as §2
[11] = Drug metabolism in C57BL/6 mouse assessed as N-dealkylation of compound by measuring primary amide metabolite formation in mouse plasma by deuterium kinetic isotope effect; type: ADME
Procedure, shortened: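 Circulating primary amide metabolite, formed by N-dealkylation of the deuteromethyl amide, was measured in the mouse, dog and monkey PK studies (10 mg/kg po; iv arms). The lower limit of detection was about 2 nM.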

Chain of Cytochrome P450 2D6 (P10635 whole entry): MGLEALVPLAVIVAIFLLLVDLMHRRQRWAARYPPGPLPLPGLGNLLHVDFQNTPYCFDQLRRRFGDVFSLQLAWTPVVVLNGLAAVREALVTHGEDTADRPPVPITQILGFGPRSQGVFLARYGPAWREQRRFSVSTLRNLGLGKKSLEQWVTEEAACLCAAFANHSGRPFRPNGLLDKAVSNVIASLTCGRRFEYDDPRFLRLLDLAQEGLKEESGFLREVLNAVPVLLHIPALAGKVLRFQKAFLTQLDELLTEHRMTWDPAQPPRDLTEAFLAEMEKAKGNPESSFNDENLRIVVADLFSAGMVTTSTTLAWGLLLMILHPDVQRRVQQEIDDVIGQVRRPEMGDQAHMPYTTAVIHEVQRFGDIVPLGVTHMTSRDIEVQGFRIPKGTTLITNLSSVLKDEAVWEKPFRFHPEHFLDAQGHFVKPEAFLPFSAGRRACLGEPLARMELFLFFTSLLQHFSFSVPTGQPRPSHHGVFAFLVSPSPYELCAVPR
Chain of Cytochrome P450 2C9 (P11712 whole entry): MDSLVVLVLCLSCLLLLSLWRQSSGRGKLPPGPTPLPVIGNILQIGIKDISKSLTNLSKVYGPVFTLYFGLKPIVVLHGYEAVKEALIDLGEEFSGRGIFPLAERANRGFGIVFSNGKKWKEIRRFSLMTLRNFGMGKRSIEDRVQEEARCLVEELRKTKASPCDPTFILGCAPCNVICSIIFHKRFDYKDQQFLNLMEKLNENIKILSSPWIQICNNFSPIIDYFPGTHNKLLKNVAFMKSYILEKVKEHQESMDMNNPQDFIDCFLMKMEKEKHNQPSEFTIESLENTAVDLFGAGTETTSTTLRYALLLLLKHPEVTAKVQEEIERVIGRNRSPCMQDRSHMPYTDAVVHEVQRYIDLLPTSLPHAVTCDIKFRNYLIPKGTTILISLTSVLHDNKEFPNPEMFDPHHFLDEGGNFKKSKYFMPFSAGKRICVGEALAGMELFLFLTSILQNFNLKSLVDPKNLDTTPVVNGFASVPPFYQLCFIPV

half-life [1]: > 2 h | IC50 [2]: > 40 µM | IC50 [3]: > 40 µM | IC50 [4]: > 40 µM | fraction unbound [5]: 0.15 | solubility [6]: 5.2 µg/mL (≈ 12.2 µM) | Cmax [7]: 6.9 µM | half-life [8]: 5.3 h | MRT [9]: 7 h | Cmax [10]: 5.9 µM | Drug metabolism [11]: < 2 nM
SMILES: [2H]C([2H])([2H])NC(=O)c1nnc(NC(=O)C2CC2)cc1Nc1cccc(-c2ncn(C)n2)c1OC [DEUCRAVACITINIB]
